Measurements as given in ChEMBL document CHEMBL3232919, “Imidazol-1-ylethylindazole voltage-gated sodium channel ligands are neuroprotective during optic neuritis in a mouse model of multiple sclerosis” (J Med Chem, 2014).

Experiments:
[1] = Displacement of [3H]sipatrigine from Wistar rat brain synaptosomes voltage-gated sodium channel by liquid scintillation counting; type: subcellular
Rattus norvegicus [2] = species: Rattus norvegicus; assay: Neuroprotective activity in oxygen/glucose deprivation-induced Wistar rat hippocampal slice assessed as inhibition of cell death by measuring ATP level at 50 uM; type: functional
Rattus norvegicus [3] = species: Rattus norvegicus; assay: Neuroprotective activity in oxygen/glucose deprivation-induced Wistar rat hippocampal slice assessed as inhibition of cell death by measuring ATP level at 3 uM; type: functional
[4] = Metabolic stability in rat liver microsomes assessed as drug turnover at 1 uM at 40 mins by LC-MS/MS analysis; type: ADME; conditions: read-out: Drug metabolism
Outline: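 Compound at 1 μM was incubated (n=2) with pooled rat liver microsomes (0.25 mg protein/ml) at 37°C for 0 and 40 min. Reactions were stopped with acetonitrile containing an internal standard, and parent disappearance was measured by LC-MS/MS. Percentage turnover was taken from peak heights relative to the zero-time samples.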

Rattus norvegicus [5] = species: Rattus norvegicus; assay: Neuroprotective activity in oxygen/glucose deprivation-induced Wistar rat hippocampal slice assessed as inhibition of cell death by measuring ATP level; type: functional
Rattus norvegicus [6] = species: Rattus norvegicus; conditions: Wistar, 1 uM

Row | Structure (SMILES) | IC50 [1] | inhibition at 50 µM (Rattus norvegicus [2]) | inhibition at 3 µM (Rattus norvegicus [3]) | metabolised at 40 min, 1 µM [4] | EC50 (Rattus norvegicus [5]) | inhibition (Rattus norvegicus [6])
1 | NCc1noc(-c2nn(Cc3ccc4c(c3)OCO4)c3ccccc23)n1 | 2.1 µM | 44% |  |  |  | 
2 | Cc1oncc1Cn1nc(-c2nc(CNC(=O)c3ccccc3)no2)c2ccccc21 | > 2000 µM | 19% |  |  |  | 
3 | CN1CCN(c2ncc(-c3cc(Cl)cc(Cl)c3Cl)c(N)n2)CC1 [SIPATRIGINE] |  |  | 93% |  |  | 
4 | NCc1noc(-c2c3ccccc3nn2Cc2ccccn2)n1 | > 10000 µM | 25% |  |  |  | 
5 | O=C(NCc1noc(-c2nn(CCn3ccnc3)c3ccccc23)n1)c1cccc(OC(F)(F)F)c1 | 1.5 µM | 37% |  | 78% |  | 
6 | COc1cccc(C(=O)NCc2noc(-c3c4ccccc4nn3CCn3ccnc3)n2)c1OC | 5.8 µM | 88% |  |  | 12.3 µM | 
7 | Cc1cccc(C(=O)NCc2noc(-c3c4ccccc4nn3CCn3ccnc3)n2)c1 | 2.5 µM | 41% |  |  |  | 
8 | CC(C)(C)c1ccc(C(=O)NCc2noc(-c3nn(CCn4ccnc4)c4ccccc34)n2)cc1 | 1.2 µM | 40% |  |  |  | 
9 | CC(=O)Nc1ccc(C(=O)NCc2noc(-c3c4ccccc4nn3CCn3ccnc3)n2)cc1 | 59 µM | -14% |  | 45% |  | 
10 | CC(C)(C)OC(=O)NCc1noc(-c2nn(-c3ccccn3)c3ccccc23)n1 | 74 µM | 18% |  |  |  | 
11 | CC(=O)Nc1ccc(S(=O)(=O)NCc2noc(-c3c4ccccc4nn3CCn3ccnc3)n2)cc1 | 17 µM | 25% |  | 54% |  | 
12 | O=C(NCc1noc(-c2c3ccccc3nn2CCn2ccnc2)n1)c1ccc2c(c1)OCO2 | 5 µM | 27% |  |  |  | 
13 | Cc1ccccc1C(=O)NCc1noc(-c2c3ccccc3nn2CCn2ccnc2)n1 | 2.9 µM | 62% |  |  |  | 
14 | NC1=N[C@H](O)[C@H]2[C@H]3O[C@]4(O)O[C@@H]([C@@H](O)[C@@]2(N1)[C@@H]4O)[C@]3(O)CO |  |  |  |  |  | 100%
15 | COc1cccc(C(=O)NCc2noc(-c3nn(CCn4ccnc4)c4ccccc34)n2)c1OC | 7.1 µM | 69% |  |  |  | 
16 | CC(C)(C)c1ccc(S(=O)(=O)NCc2noc(-c3nn(CCn4ccnc4)c4ccccc34)n2)cc1 | 4.4 µM | 16% |  |  |  | 
17 | O=C(NCc1noc(-c2c3ccccc3nn2CCn2ccnc2)n1)c1ccc(Cl)cc1 | 2.2 µM | 42% |  |  |  | 
18 | NCc1noc(-c2c3ccccc3nn2CCc2cccs2)n1 | 0.6 µM | 36% |  |  |  | 
19 | NCc1noc(-c2nn(Cc3ccc(-n4cccn4)cc3)c3ccccc23)n1 | 6.2 µM | 26% |  |  |  | 
20 | O=C(NCc1noc(-c2c3ccccc3nn2Cc2ccccn2)n1)c1ccccc1 | 41 µM | 58% |  |  |  | 
21 | COc1cccc(C(=O)NCc2noc(-c3c4ccccc4nn3CCn3ccnc3)n2)c1 | 5 µM | 63% |  |  |  | 
22 | O=S(=O)(NCc1noc(-c2nn(CCn3ccnc3)c3ccccc23)n1)c1ccc(Cl)cc1 | 10 µM | 21% |  |  |  | 
23 | O=C(NCc1noc(-c2c3ccccc3nn2CCn2ccnc2)n1)c1ccc2ccccc2c1 | 0.4 µM | 22% |  |  |  | 
24 | Cc1oncc1Cn1nc(-c2nc(CN)no2)c2ccccc21 | 15 µM | 19% |  |  |  | 
25 | CC(C)(C)OC(=O)NCc1noc(-c2c3ccccc3nn2CCn2ccnc2)n1 | 15.5 µM | 35% |  | 70% |  | 
